Laboratory results from ChEMBL document CHEMBL1126217, “Side-chain derivatives of biologically active nucleosides. 1. Side-chain analogs of 3'-azido-3'-deoxythymidine (AZT)” (J Med Chem, 1992).
In brackets after ≈: the same amount, converted by molar mass. Activity calls are given as the source filed them. The rule behind the calls is not given here.

Key:
Vaccinia virus [1] = test: Inhibitory activity against Vaccinia virus(VV) at a concentration 400 ug/mL; not effective; assay type: functional, organism-based; settings: Orthopoxvirus vaccinia
[2] = Inhibitory activity against herpes simplex virus type-1 (HSV-1) at a concentration 400 ug/mL; not effective; assay type: functional, organism-based; settings: Human alphaherpesvirus 1
[3] = tested on: Human immunodeficiency virus; test: Compound was evaluated for the cytotoxic concentration against HIV; assay type: functional; settings: Human immunodeficiency virus 1
Summary of the method: (§1)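 Infected cells mixed with serial compound dilutions (tested up to 200 μg/mL) and incubated 5 days at 37 °C. Viable cells counted microscopically in a hematocytometer by trypan blue exclusion to give 50% effective and cytotoxic concentrations.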

Human alphaherpesvirus 2 [4] = test: Inhibitory activity against herpes simplex virus type-2 (HSV-2) at a concentration 400 ug/mL; not effective; assay type: functional, organism-based
Vaccinia virus [5] = test: Inhibitory activity against Vaccinia virus(VV)at a concentration 400 ug/mL; not effective; assay type: functional, organism-based; settings: Orthopoxvirus vaccinia
MT4 = test: Inhibitory activity toward HIV replication in MT-4 cells; assay type: functional, cell-based; settings: Homo sapiens; summary of the method: as §1
Human alphaherpesvirus 2 [6] = test: Inhibitory activity towards herpes simplex virus type-2 (HSV-2)
[7] = tested on: Vesicular stomatitis virus; test: Inhibitory activity towards Vesicular stomatitis virus(VSV); assay type: functional
Vaccinia virus [8] = test: Inhibitory activity towards Vaccinia virus(VV); assay type: functional; settings: Orthopoxvirus vaccinia
Human alphaherpesvirus 1 = test: Inhibitory activity towards herpes simplex virus type-1 (HSV-1)

**Q.** What does the source list for `Cc1cn(C2CC(N=[N+]=[N-])C(CCO)O2)c(=O)[nH]c1=O` (configuration not stated)?
**A.** CC50 (Vaccinia virus [1]): inactive; HSV-1 inhibitory activity [2]: inactive; CC50 [3]: 200 µg/mL (≈ 711 µM); CC50 (Human alphaherpesvirus 2 [4]): inactive

**Q.** Which HSV-1 inhibitory activity [2] does the source give for `Cc1cn(C2CC(N=[N+]=[N-])C([C@H](O)CO)O2)c(=O)[nH]c1=O` (some centres not stated) here?
**A.** inactive

**Q.** And the CC50 [3]?
**A.** > 200 µg/mL

**Q.** And the CC50 (Human alphaherpesvirus 2 [4])?
**A.** inactive

**Q.** And the CC50 (Vaccinia virus [5])?
**A.** inactive

**Q.** What does the source list for `Cc1cn(C2CC(N=[N+]=[N-])C([C@@H](O)CO)O2)c(=O)[nH]c1=O` (some centres not stated)?
**A.** HSV-1 inhibitory activity [2]: inactive; CC50 [3]: 17.7 µg/mL (≈ 59.5 µM); CC50 (Human alphaherpesvirus 2 [4]): inactive; CC50 (Vaccinia virus [5]): inactive

**Q.** What does the source list for `Cc1cn(C2CC(N=[N+]=[N-])C([C@H](C)O)O2)c(=O)[nH]c1=O` (some centres not stated)?
**A.** HSV-1 inhibitory activity [2]: inactive; CC50 [3]: > 200 µg/mL; CC50 (Human alphaherpesvirus 2 [4]): inactive; CC50 (Vaccinia virus [5]): inactive

**Q.** Which EC50 (MT4) does the source give for `Cc1cn([C@H]2C[C@H](N=[N+]=[N-])[C@@H](CO)O2)c(=O)[nH]c1=O` [ZIDOVUDINE] here?
**A.** 0.002 µg/mL (≈ 0.00748 µM)

**Q.** With `Cc1cn(C2CC(N=[N+]=[N-])C([C@@H](C)O)O2)c(=O)[nH]c1=O` (some centres not stated) as the compound, how does the CC50 (Human alphaherpesvirus 2 [6]) read?
**A.** 300 µg/mL (≈ 1070 µM)

**Q.** What about the CC50 [7] of the same compound?
**A.** > 400 µg/mL

**Q.** And the CC50 [3]?
**A.** > 200 µg/mL

**Q.** What about the CC50 (Vaccinia virus [8]) of the same compound?
**A.** 300 µg/mL (≈ 1070 µM)

**Q.** And the CC50 (Human alphaherpesvirus 1)?
**A.** 150 µg/mL (≈ 533 µM)
